Compound activity deposited in PubChem BioAssay by several laboratories.
Hits are enriched below; roughly 12% of the tested compounds scored in any of these assays.
ABCB1 block: ABCB1 efflux pump inhibitors, primary screen, cell-based, multiplex, flow cytometry, ABCG2 counter-screen | hit rate 0.067% among 190,000 | AID 1326, 2008 | inhibition, % at 6.6 µM | ATP-dependent translocase ABCB1 (Homo sapiens), P08183 | CCRF-Adr cells, JC-1 efflux; in the data active means inhibition above about 40%;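 further: 0% = vehicle and 100% = reference inhibitor; higher value means more JC-1 retained so stronger ABCB1 efflux block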
WT yeast gro inh: growth inhibition of WT strain, primary screen, mitochondrial fusion inhibitor project, WT and mutant strains, chemical genetic; mitochondrial fusion phenotypic screen; inhibition, % at 10 µM; hit rate 2.1% among 190,000; in the data active means inhibition above about 58%; tested in S. cerevisiae
ABCG2 inh: ABCG2 efflux pump inhibitors, primary screen, multiplex with ABCB1, IgMXP3 cells, flow cytometry; Broad substrate specificity ATP-binding cassette transporter ABCG2 (Homo sapiens), Q9UNQ0; JC-1 efflux; inhibition, % at 6.6 µM; hit rate 0.1% among 190,000; AID 1325, 2008;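 active means inhibition above 80%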;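 further: 0% = DMSO and 100% = nicardipine control wells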
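Test system: IgMXP3 (ABCG2) plus far-red-tagged CCRF-Adr (ABCB1) cells. Reagent: JC-1 dye as substrate. Timing: 10 min exposure at 25 °C with rotation, no wash. Measured by: flow cytometric JC-1 green MFI at 530 nm. Read-out: percent efflux inhibition, scaled nicardipine 100% to DMSO 0%. Control set: nicardipine and DMSO wells.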
L major viab: Leishmania major promastigote growth inhibition, primary screen; Leishmania major promastigotes, resazurin fluorescence viability; inhibition, % at 10 µM; hit rate 9% among 200,000; AID 1063, 2008; in the data active means inhibition above about 50%;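 further: promastigotes grown with compound for 44 hours at 28 °C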
RAM inhibit: inhibitors of the yeast RAM network, primary screen, dse1pr::URA3 reporter, 5-FOA selection. S. cerevisiae dse1pr::URA3 reporter, 5-FOA growth OD615, 2 d; analog-sensitive cbk1-as2 kinase mutant strain. inhibition, % at 50 µM. hit rate 1.8% among 190,000;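 active means inhibition above a set limit, 3 SD over mean compound inhibition, cut at about 8.4% in these data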;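 further: 0% = DMSO-only wells with no growth and 100% = 10 µM 1-NA-PP1 full growth; inhibition rescues growth on 5-FOA so higher OD means more RAM inhibition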
Starred values were filed as active, the others as inactive; · = not tested or not shown.

SMILES	ABCB1 block	WT yeast gro inh	ABCG2 inh	L major viab	RAM inhibit
C=CCc1ccc(OCCCOc2ccc(C)c(C)c2)c(OC)c1	0.6	7.0	3.3	-5.8	-0.3
CCOC(=O)C1=C(N)OC2=C(C(=O)CC(C)(C)C2)C1c1cccs1 (stereo not drawn)	-0.1	-27.5	0.4	8.8	-0.6
O=C(NCc1ccccc1)C(=O)NCC1OCCN1C(=O)c1cccs1 (stereo not drawn)	0.2	-11.2	-5.6	-0.3	0.4
Cc1ccc(NS(=O)(=O)c2ccc(OCC(=O)NCC3CCCO3)cc2)cc1 (stereo not drawn)	0.3	6.9	8.3	0.4	5.3
O=C(Cn1nc(Cc2ccncc2)c2ccccc2c1=O)N1CCN(C(=O)c2ccco2)CC1	0.4	11.7	11.3	-10.4	0.1
c1ccc(Cc2noc(CN3CCN(Cc4ccc5c(c4)OCO5)CC3)n2)cc1	0.5	-16.2	0.5	90.0*	1.1
Cn1cc(-c2ccccc2C(N)=O)c(=O)c2cc(Cl)ccc21	2.0	-0.4	5.7	72.6*	3.0
COc1ccc(-n2nc([N+](=O)[O-])c(=NCc3cccnc3)n2O)cc1	0.8	-0.9	6.2	82.1*	2.6
COc1ccc(CN2CCN(CCc3ccccc3)C(CCO)C2)c(O)c1 (stereo not drawn)	0.3	-7.4	0.1	86.6*	0.6
Cc1nc2ccc(C(=O)Nc3cccc([N+](=O)[O-])c3)cc2s1	0.6	2.6	14.4	7.6	3.0
Cn1c(CSCc2ccccc2)nnc1SCC(=O)Nc1ccc(C(=O)O)cc1	0.6	7.7	8.8	-7.3	5.6
CCN1CCN(Cc2cccc(Oc3ccccc3)c2)CC1	0.3	9.1	0.5	97.4*	1.3
COc1ccccc1N(CC(O)Cn1ccnc1C)S(=O)(=O)c1ccc(C)cc1 (stereo not drawn)	-0.1	-18.1	0.2	0.3	1.9
CCOc1ccc(S(=O)(=O)N(CC)CC)cc1NS(=O)(=O)c1ccc(F)c(F)c1F	-0.2	6.6	-10.7	60.0*	3.6
CC1=CC(=O)C=C(C)C1=NOC(=O)/C=C\c1ccccc1	0.6	-3.4	15.2	53.3*	-0.4
CCCCOCCCNC(=O)CCCOc1ccccc1	-0.7	-2.1	8.6	2.4	-0.2
C=CCn1c(SCC(=O)Nc2ccc(C(=O)OC(C)C)cc2)nnc1-c1cccs1	0.4	15.0	1.6	4.0	8.7*
Clc1ccc2nc(CN3CCCc4ccccc43)cn2c1	1.5	46.4	5.5	22.0	0.3
CC(C)(C)c1ccc(OCCCNC2CCCC2)cc1	0.5	25.2	8.1	99.0*	0.4
COC(=O)c1c(NC(C)=O)sc(Cc2ccccc2)c1C	0.6	9.5	4.3	12.9	5.9
CC1(C)CC(=O)C2=C(C1)C(c1cn(-c3ccccc3)nc1-c1ccccc1)C(C#N)=C(N)O2 (stereo not drawn)	0.5	-9.3	-0.7	79.3*	3.1
O=C(Nc1nc(-c2ccccn2)cs1)c1ccc(Br)s1	-0.7	60.0*	-1.5	100.4*	-1.6
Cn1c(O)c(N=NC(=O)Cn2c(C(F)(F)F)nc3ccccc32)c2ccccc21	4.1	-25.2	1.5	-6.0	5.8
COCCNC(=O)NC12CC3(C)CC(C)(CC(C)(C3)C1)C2	0.8	7.7	-5.6	11.5	-0.9
O=C(O)c1cc([N+](=O)[O-])cc2c1nnn2O	0.7	28.9	1.3	-4.5	-0.5
SMILES	ABCB1 block	WT yeast gro inh	ABCG2 inh	L major viab	RAM inhibit
Cc1ccc(NC(=S)NC2CC3CCC(C2)N3Cc2ccco2)cc1C (stereo not drawn)	0.4	0.7	1.1	99.5*	0.4
O=C(C1CC(=O)N(C2CCCC2)C1)N1CCC(Cc2ccccc2)CC1 (stereo not drawn)	0.3	15.9	0.2	70.2*	-0.4
CCNC(=S)N(Cc1cccs1)Cc1cc2cc(OCC)ccc2[nH]c1=O	2.5	-12.7	3.0	96.2*	2.1
COc1ccc(S(=O)(=O)NCC2CCC(C(=O)NCC(OC)OC)CC2)cc1 (stereo not drawn)	0.4	5.2	0.9	-1.3	0.6
CC(C)(C=O)C1=CC(=O)c2ccccc2C1=O	0.1	77.8	3.3	55.6*	0.0
CCCNC(=O)Nc1ccc(C(F)(F)F)cc1	-0.2	5.7	7.6	5.5	2.9
COc1ccc(-c2nn(-c3ccccc3)cc2N)cc1	0.2	-2.3	-1.0	-5.2	1.6
O=S(=O)(c1ccc2ccccc2c1)N1CCCCCC1	0.7	-7.9	3.0	-6.0	0.3
S=c1[nH]nc(-c2ccncc2)n1/N=C/C(Cl)=C\c1ccccc1	-0.6	11.9	-1.3	53.1*	0.9
C[N+](C)(C)CCOC(=O)C1(c2ccccc2)CCCC1	-0.1	4.1	0.0	-4.5	1.4
Nc1nc2n(n1)C(c1ccccc1)CC(c1ccc(F)cc1)N2 (stereo not drawn)	0.0	-3.9	0.2	-4.9	3.1
O=C(c1ccccn1)N1N=C2/C(=C/c3ccccc3)CCCC2C1c1ccccc1 (stereo not drawn)	0.0	53.5	-1.4	93.9*	2.3
COCCn1c(-c2ccco2)csc1=Nc1cccnc1	0.4	12.2	1.6	-10.2	-0.4
CCCCCOc1ccc(NC(=O)CSc2cccc3cccnc23)cc1	-1.1	-9.3	-4.6	-1.1	6.7
O=C(NCc1nnc(SCC(=O)N2CCCc3ccccc32)n1-c1ccccc1)c1cccc2ccccc12	2.4	6.2	18.1	-3.0	-0.4
CCOC(=O)C1CCN(CC(O)COc2ccc(C(C)(C)C)cc2)CC1 (stereo not drawn)	0.8	40.0	1.1	92.0*	-0.1
CCO[C@H]1OC(C(=O)N2CCN(C)CC2)=C[C@@H](C2CC2)[C@@H]1CCCO	0.1	3.0	0.4	-0.4	0.5
C=CCNC(=O)c1ccccc1NC(=O)c1ccc(Cl)c(S(=O)(=O)Nc2ccccc2)c1	1.9	-10.3	5.2	57.6*	3.6
CCOc1nc(N=C(N)N)nc2c(C)cccc12	0.2	-14.0	2.2	99.9*	1.8
CCC(C)Nc1c([N+](=O)[O-])cc(C)cc1[N+](=O)[O-] (stereo not drawn)	0.6	67.0*	2.7	-2.6	1.9
COc1ccc(Cn2nnnc2CN(Cc2cc3cccc(C)c3[nH]c2=O)C2CCCC2)cc1	0.8	8.3	-1.2	34.2	0.8
Cc1cc(/C=N/NC(N)=S)c(C)n1-c1ccc(Cl)cc1	1.0	1.8	7.0	89.0*	0.8
CSCCC(C(=O)OC1CCOC1=O)N1C(=O)c2ccccc2C1=O (stereo not drawn)	0.4	-3.6	0.7	-1.5	0.5
CC(C)c1ccc(NC(=O)Nc2cc3sccc3n2C)cc1	0.1	20.5	2.7	16.4	2.3
Cc1ccc(Oc2nc(CN3CCOCC3)nc3sc4c(c23)CCC(C)C4)cc1 (stereo not drawn)	1.6	63.1*	9.1	75.7*	-0.6
CSCC(C)N1CCC(CO)(CCc2ccccc2)CC1 (stereo not drawn)	0.4	-15.5	3.3	82.2*	2.0
O=S(=O)(c1cccs1)N1CCN(Cc2nc3ccccc3s2)CC1	0.7	8.2	0.5	22.8	1.7
